Measured values as given in ChEMBL document CHEMBL4028911, “Discovery of a Small-Molecule Bromodomain-Containing Protein 4 (BRD4) Inhibitor That Induces AMP-Activated Protein Kinase-Modulated Autophagy-Associated Cell Death in Breast Cancer” (J Med Chem, 2017).
pIC50: −log10 of the molar value. Active and inactive are the calls of the source. The rule behind the calls is not given here.

Tests used:
[1] = target: Bromodomain-containing protein 4 (Homo sapiens, UniProt O60885); test: Inhibition of BRD4 in human MDA-MB-231 cells assessed as increase in ATG13 phosphorylation at ser318 at 3 uM up to 36 hrs by Western blot analysis; type: cell-based
How it was run: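 MCF-7 (1.5 μM) or MDA-MB-231 (3 μM) cells treated for indicated times. Adherent and floating cells lysed in RIPA with 1 mM PMSF. Equal protein run on 10-15% SDS-PAGE, blotted to PVDF, blocked in milk or BSA, HRP/ECL detection. β-actin loading control.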

[2] = tested on: MCF7; test: Induction of autophagy in human MCF7 cells assessed as increase in LC3B puncta at 1.5 uM after 24 hrs by DAPI-staining based immunocytochemistry; type: functional, cell-based
How it was run: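 MCF-7 cells treated with 1.5 µM for 24 h and blocked with 1.5% goat serum in PBS. Incubated overnight at 4°C with anti-LC3B (1:200) in PBS/1% BSA, then FITC secondary for 1 h at room temperature. Nuclei counterstained with DAPI; LC3B puncta imaged.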

[3] = target: Bromodomain-containing protein 2 (Homo sapiens, UniProt P25440); test: Inhibition of recombinant human N-terminal GST-tagged BRD2 bromodomain-2 (339 to 459 residues) expressed in Escherichia coli expression system after 120 mins by TR-FRET assay
Bromodomain-containing protein 2, sequence (P25440 whole entry, the tested form may be a part): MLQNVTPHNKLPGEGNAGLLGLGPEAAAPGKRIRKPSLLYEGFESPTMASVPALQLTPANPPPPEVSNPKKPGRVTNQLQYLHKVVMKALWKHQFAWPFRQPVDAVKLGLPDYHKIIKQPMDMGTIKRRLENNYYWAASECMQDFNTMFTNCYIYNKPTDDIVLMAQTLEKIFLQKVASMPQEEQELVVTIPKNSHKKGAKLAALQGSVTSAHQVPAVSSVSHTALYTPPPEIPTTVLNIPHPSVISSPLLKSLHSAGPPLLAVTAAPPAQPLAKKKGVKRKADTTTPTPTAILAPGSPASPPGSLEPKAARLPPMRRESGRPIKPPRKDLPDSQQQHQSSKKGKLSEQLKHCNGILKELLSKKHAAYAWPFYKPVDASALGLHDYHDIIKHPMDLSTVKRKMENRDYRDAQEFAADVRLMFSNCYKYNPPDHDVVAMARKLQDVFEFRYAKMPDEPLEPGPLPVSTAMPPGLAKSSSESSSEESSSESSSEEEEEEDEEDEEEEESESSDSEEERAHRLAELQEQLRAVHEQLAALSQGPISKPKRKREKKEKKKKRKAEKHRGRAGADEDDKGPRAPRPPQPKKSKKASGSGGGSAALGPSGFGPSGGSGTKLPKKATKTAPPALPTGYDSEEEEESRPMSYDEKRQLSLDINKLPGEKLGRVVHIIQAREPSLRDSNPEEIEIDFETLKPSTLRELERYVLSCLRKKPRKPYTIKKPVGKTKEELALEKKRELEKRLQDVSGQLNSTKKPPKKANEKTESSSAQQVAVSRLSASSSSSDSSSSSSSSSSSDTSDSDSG
How it was run: (§1)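 TR-FRET bromodomain binding. Recombinant BRD domain, BET ligand and test agent in 20 μl assay buffer with 1% DMSO final. Incubated 120 min at room temperature. Blank lacks BET ligand.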

[4] = target: Bromodomain testis-specific protein (Homo sapiens, UniProt Q58F21); test: Inhibition of recombinant human N-terminal GST-tagged BRDT bromodomain-1 (22 to 138 residues) expressed in Escherichia coli expression system after 120 mins by TR-FRET assay; how it was run: as §1
[5] = tested on: Mus musculus; test: In vivo Antiproliferative activity in BALB/c mouse xenografted with human MCF7 cells assessed as reduction in Ki-67 positive cells at 100 mg/kg, ig administered once a day for 24 days by hematoxylin-staining based immunohistochemistry analysis; type: functional, organism-based
How it was run: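 Xenograft tumors from vehicle and 100 mg/kg groups were formalin-fixed and sectioned. Antigen retrieval by microwaving in EDTA buffer (pH 8.0) or citrate buffer (pH 6.0). […] Percentage of positive staining quantified.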

[6] = tested on: Mus musculus; test: In vivo inhibition of BRD4 expression in BALB/c mouse xenografted with human MDA-MB-231 cells at 100 mg/kg, ig administered once a day for 27 days by Western blot analysis; type: functional, organism-based
How it was run: (§2)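 Tumor tissues excised from MCF-7 or MDA-MB-231 xenograft mice were lysed and analysed by western blot for BRD4, c-Myc, LC3 and cleaved caspase-3.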

[7] = tested on: Mus musculus; test: In vivo inhibition of c-Myc expression in BALB/c mouse xenografted with human MDA-MB-231 cells at 100 mg/kg, ig administered once a day for 27 days by Western blot analysis; type: functional, organism-based; how it was run: as §2
[8] = tested on: MDA-MB-231; test: Induction of autophagy in human MDA-MB-231 cells assessed as assessed as cytoplasmic vacuolization; type: functional, cell-based
[9] = tested on: MDA-MB-231; test: Induction of autophagy in human MDA-MB-231 cells assessed as induction of autophagic vacuoles at 3 uM by MDC-based fluorescence microscopy; type: functional, cell-based
How it was run: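 MDA-MB-231 cells exposed to 3 μM for indicated times, stained with 0.05 mM monodansylcadaverine, and autophagic vacuoles viewed by fluorescence microscopy.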

Which results are given for `Cc1cc(-c2nc3sc4c(c3c(=O)[nH]2)CCN(C)C4)cc(C)c1O`?
inhibition [1]: Active; Activity [2]: Active; pIC50 [3]: < 4.00; pIC50 [4]: < 4.00; Activity [5]: Active; Activity [6]: Active; Activity [7]: Active; Activity [8]: Active; Activity [9]: Active
